Key:
[1] = Drug level in bile-duct cannulated rat bile treated with 2-(((1r,4r)-4-(((4-chlorophenyl)(phenyl)carbamoyloxy)methyl)cyclohexyl)methoxy)acetic acid; type: ADME; settings: in vivo
[2] = tested on: Plasma; assay: Drug metabolism in po dosed rat plasma assessed as ralinepag formation; type: ADME, organism-based; settings: in vivo
[3] = tested on: Plasma; assay: Drug level in bile-duct cannulated rat plasma treated with 2-(((1r,4r)-4-(((4-chlorophenyl)(phenyl)carbamoyloxy)methyl)cyclohexyl)methoxy)acetic acid; type: ADME, cell-free
[4] = Drug degradation in simulated gastric fluid after 3 hrs
Procedure, shortened: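 Incubated in simulated gastric fluid at room temperature for 3 h; conversion to parent monitored.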

## O=C(COC[C@H]1CC[C@H](COC(=O)N(c2ccccc2)c2ccc(Cl)cc2)CC1)NCCS(=O)(=O)O
[1]
  Drug metabolism: Metabolite_Detected
[2]
  Drug metabolism: Metabolite_Detected
[3]
  Drug metabolism: Metabolite_Detected
[4]
  Drug degradation: Metabolite_Notdetected

From ChEMBL document CHEMBL4004807 (J Med Chem, 2017)
